Laboratory results as given in ChEMBL document CHEMBL4477181, “Bioactive Octahydroxylated C21 Steroids from the Root Bark of Lycium chinense” (2016).
The source made the active and inactive calls. The rule behind the calls is not given here.

What was measured:
MIN6 [1] = experiment: Protective activity against palmitic acid-induced injury in mouse MIN6 cells assessed as increase in cell proliferation measured after 24 hrs by CCK8 assay; format: functional, cell-based
Outline: (§1)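 Mouse MIN6 β-cells were kept in DMEM (25 mM glucose, 50 μM β-mercaptoethanol, 10% FBS) and grown 24 h on poly-L-lysine to 80–90% confluency. They were then exposed 24 h in serum-free DMEM to 0.4 mM palmitic acid (final) plus compound in 0.1% DMSO (final); liraglutide was the reference. Read-out was CCK-8 absorbance at 450 nm, blank-corrected. Proliferation (%) = (OD sample − OD model)/OD model × 100.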

MIN6 [2] = experiment: Protective activity against palmitic acid-induced injury in mouse MIN6 cells assessed as increase in cell proliferation at 1 uM measured after 24 hrs by CCK8 assay; format: functional; outline: as §1
MIN6 [3] = experiment: Protective activity against palmitic acid-induced injury in mouse MIN6 cells assessed as increase in cell proliferation at 5 uM measured after 24 hrs by CCK8 assay; format: functional; outline: as §1
MIN6 [4] = experiment: Protective activity against palmitic acid-induced injury in mouse MIN6 cells assessed as increase in cell proliferation at 10 uM measured after 24 hrs by CCK8 assay; format: functional; outline: as §1
CHO [5] = experiment: Induction of autophagy in CHO cells expressing GFP-LC3 assessed as GFP-LC3-2 accumulation at 20 uM measured after 8 hrs by flow cytometry relative to control; format: functional, Cricetulus griseus
Outline: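 CHO cells stably expressing GFP-LC3 (clones selected in 1 mg/mL G418) were kept in DMEM with 10% FBS and 800 μg/mL G418, seeded in 24-well plates and grown overnight. They were treated in triplicate for 8 h, with untreated cells as blank and 20 μM curcumin as positive control. Cells were trypsinized, washed with PBS then 0.1% saponin/PBS, and fluorescence at 488 nm was read by flow cytometry (>15,000 events).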

CHO [6] = experiment: Induction of autophagy in CHO cells expressing GFP-LC3 assessed as GFP-LC3-2 accumulation at 25 uM measured after 8 hrs by flow cytometry; format: functional, Cricetulus griseus
Outline: (§2)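 CHO cells stably expressing GFP-LC3 (selected in 1 mg/mL G418, maintained in DMEM/10% FBS with 800 μg/mL G418) were grown overnight. They were then treated in triplicate at 10, 25 or 50 μM for 8 h, with 20 μM curcumin as the positive control, alone or with 0.1 μM bafilomycin A1. Cells were trypsinised, washed, saponin-permeabilised, and fluorescence at 488 nm read by flow cytometry (>15,000 events).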

CHO [7] = experiment: Induction of autophagy in CHO cells expressing GFP-LC3 assessed as GFP-LC3-2 accumulation at 25 uM measured after 8 hrs in presence of bafilomycin A1 by flow cytometry; format: functional, cell-based; conditions: Cricetulus griseus; outline: as §2
MIN6 [8] = experiment: Protective activity against palmitic acid-induced injury in mouse MIN6 cells assessed as increase in cell proliferation at 5 and 10 uM measured after 24 hrs by CCK8 assay relative to DMSO control; format: functional
Outline: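 MIN6 mouse β cells grown in DMEM (25 mM glucose, 10% FBS, β-mercaptoethanol) on poly-L-lysine plates to 80−90% confluency, then exposed 24 h in serum-free DMEM to 0.4 mM palmitic acid (final) plus compound in 0.1% DMSO (final). CCK-8 absorbance read at 450 nm, with compound-only blanks. Proliferation change = (OD sample − OD model)/OD model × 100.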

Question: With `C[C@H](O)[C@]1(O)CC[C@@]2(O)[C@]1(C)[C@H](OC(=O)/C=C/C=C/c1ccccc1)C[C@@H]1[C@@]3(C)CC[C@H](O)C[C@]3(O)[C@H](O)C[C@]12O` as the molecule, how does the Activity (MIN6 [1]) read?
Answer: Dose-dependent effect

Question: And the Activity (MIN6 [2])?
Answer: -3.1%

Question: What about the Activity (MIN6 [3]) of the same molecule?
Answer: 4.2%

Question: What about the Activity (MIN6 [4]) of the same molecule?
Answer: 8.8%

Question: With `COc1cc(/C=C/C(=O)CC(=O)/C=C/c2ccc(O)c(OC)c2)ccc1O` [CURCUMIN] as the molecule, how does the “fold change (FC)” value (CHO [5]) read?
Answer: 1.7

Question: Which results are given for `CO[C@H]1C[C@H](O[C@H]2[C@@H](O)C[C@H](O[C@H]3CC[C@]4(C)[C@H]5C[C@@H](OC(=O)/C=C/C=C/c6ccccc6)[C@@]6(C)[C@](O)(CC[C@@]6(O)[C@H](C)O)[C@]5(O)C[C@H](O)[C@@]4(O)C3)O[C@@H]2C)O[C@H](C)[C@H]1O[C@H]1C[C@@H](OC)[C@H](O)[C@@H](C)O1`?
Answer: fold change (FC) (CHO [6]): 3.1; Activity (CHO [7]): Active

Question: Which “fold change (FC)” value (CHO [6]) does the source give for `CO[C@H]1C[C@H](O[C@@H]2[C@@H](C)O[C@@H](O[C@H]3[C@@H](O)C[C@H](O[C@H]4CC[C@]5(C)[C@H]6C[C@@H](OC(=O)/C=C/C=C/c7ccccc7)[C@@]7(C)[C@](O)(CC[C@@]7(O)[C@H](C)O)[C@]6(O)C[C@@H](O)[C@@]5(O)C4)O[C@@H]3C)C[C@H]2OC)O[C@H](C)[C@H]1O[C@H]1C[C@@H](OC)[C@H](O)[C@@H](C)O1` here?
Answer: 1.3

Question: What about the Activity (CHO [7]) of the same molecule?
Answer: Active

Question: `CO[C@H]1C[C@H](O[C@H]2[C@@H](O)C[C@H](O[C@H]3CC[C@]4(C)[C@H]5C[C@@H](OC(=O)/C=C/C=C/c6ccccc6)[C@@]6(C)[C@](O)(CC[C@@]6(O)[C@H](C)O)[C@]5(O)C[C@@H](O)[C@@]4(O)C3)O[C@@H]2C)O[C@H](C)[C@H]1O[C@H]1C[C@@H](OC)[C@H](O)[C@@H](C)O1` was tested. Which “fold change (FC)” value (CHO [6]) did it give?
Answer: 2.5

Question: And the Activity (CHO [7])?
Answer: Active

Question: How did the “fold change (FC)” value (MIN6 [8]) turn out when `CO[C@H]1C[C@H](O[C@H]2[C@@H](O)C[C@H](O[C@H]3CC[C@]4(C)[C@H]5C[C@@H](OC(=O)/C=C/C=C/c6ccccc6)[C@@]6(C)[C@](O)(CC[C@@]6(O)[C@H](C)O)[C@]5(O)C[C@@H](O)[C@@]4(O)C3)O[C@@H]2C)O[C@H](C)[C@H]1O` was run?
Answer: 2

Question: What about the “fold change (FC)” value (CHO [6]) of the same molecule?
Answer: 2.1

Question: And the Activity (MIN6 [1])?
Answer: Dose-dependent effect

Question: What about the Activity (MIN6 [2]) of the same molecule?
Answer: 0.2%

Question: What about the Activity (MIN6 [3]) of the same molecule?
Answer: 81.7%

Question: And the Activity (MIN6 [4])?
Answer: 87.7%

Question: And the Activity (CHO [7])?
Answer: Active

Question: With `CCCCCCCCCCCCCCCC(=O)N[C@@H](CCC(=O)NCCCC[C@H](NC(=O)[C@H](C)NC(=O)[C@H](C)NC(=O)[C@H](CCC(N)=O)NC(=O)CNC(=O)[C@H](CCC(=O)O)NC(=O)[C@H](CC(C)C)NC(=O)[C@H](Cc1ccc(O)cc1)NC(=O)[C@H](CO)NC(=O)[C@H](CO)NC(=O)[C@@H](NC(=O)[C@H](CC(=O)O)NC(=O)[C@H](CO)NC(=O)[C@@H](NC(=O)[C@H](Cc1ccccc1)NC(=O)[C@@H](NC(=O)CNC(=O)[C@H](CCC(=O)O)NC(=O)[C@H](C)NC(=O)[C@@H](N)Cc1cnc[nH]1)[C@@H](C)O)[C@@H](C)O)C(C)C)C(=O)N[C@@H](CCC(=O)O)C(=O)N[C@@H](Cc1ccccc1)C(=O)N[C@H](C(=O)N[C@@H](C)C(=O)N[C@@H](Cc1c[nH]c2ccccc12)C(=O)N[C@@H](CC(C)C)C(=O)N[C@H](C(=O)N[C@@H](CCCNC(=N)N)C(=O)NCC(=O)N[C@@H](CCCNC(=N)N)C(=O)NCC(=O)O)C(C)C)[C@@H](C)CC)C(=O)O` [LIRAGLUTIDE] as the molecule, how does the Activity (MIN6 [2]) read?
Answer: 19.1%

Question: Which Activity (MIN6 [1]) does the source give for `C[C@H](O)[C@]1(O)CC[C@@]2(O)[C@]1(C)[C@H](OC(=O)/C=C/C=C/c1ccccc1)C[C@@H]1[C@@]3(C)CC[C@H](O[C@H]4C[C@H](O)[C@H](O)[C@@H](C)O4)C[C@]3(O)[C@H](O)C[C@]12O` here?
Answer: Dose-dependent effect

Question: What about the Activity (MIN6 [2]) of the same molecule?
Answer: 1.5%

Question: What about the Activity (MIN6 [3]) of the same molecule?
Answer: 4%

Question: What about the Activity (MIN6 [4]) of the same molecule?
Answer: 11.2%
